Bioassay records: PubChem BioAssay, several laboratories
MC4R barr agon = activates human MC4R beta-arrestin recruitment; U2OS MC4R beta-arrestin complementation, luminescence; percent of melanotan II response, DMSO zero; activation, % at 8.9 µM; 360,000 tested, 0.98% active;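 active = activation above a per-plate cutoff, the mean activation of sample wells on that plate plus 3 SD, cut at about 8% in these data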
Target sequence (P32245 whole entry, looked up): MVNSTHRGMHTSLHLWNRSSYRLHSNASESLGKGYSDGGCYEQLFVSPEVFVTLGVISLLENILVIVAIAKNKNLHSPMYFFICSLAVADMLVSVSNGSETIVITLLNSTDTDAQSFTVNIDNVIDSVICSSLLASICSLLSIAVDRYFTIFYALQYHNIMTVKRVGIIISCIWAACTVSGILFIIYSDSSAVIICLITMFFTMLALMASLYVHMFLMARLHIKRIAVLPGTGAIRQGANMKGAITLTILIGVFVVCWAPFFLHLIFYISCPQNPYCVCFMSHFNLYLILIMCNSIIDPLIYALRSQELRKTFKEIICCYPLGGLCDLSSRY
EBI2 block = antagonists of human EBI2 receptor; P32249; EBI2 beta-arrestin recruitment, luminescence, 7a,25-OHC stimulated; inhibition, % at 5 µM; 360,000 tested, 0.81% active; AID 651636; in the data active = inhibition above about 38%;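 also: enzyme fragment complementation signal reports receptor beta-arrestin coupling in cells; 0% = agonist plus DMSO wells and 100% = wells without agonist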
Target sequence (P32249 whole entry, looked up, the tested form may be a part): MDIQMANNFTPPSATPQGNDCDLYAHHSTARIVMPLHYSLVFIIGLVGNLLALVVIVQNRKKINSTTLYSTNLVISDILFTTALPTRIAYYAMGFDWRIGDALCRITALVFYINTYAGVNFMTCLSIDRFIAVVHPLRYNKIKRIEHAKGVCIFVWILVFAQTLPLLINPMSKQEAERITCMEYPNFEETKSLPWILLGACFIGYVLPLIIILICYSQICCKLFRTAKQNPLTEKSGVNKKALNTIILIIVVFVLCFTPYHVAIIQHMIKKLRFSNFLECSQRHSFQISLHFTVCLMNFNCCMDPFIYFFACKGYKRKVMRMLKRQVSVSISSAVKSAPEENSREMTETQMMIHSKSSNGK
MC4R antagonist = human MC4R antagonism in cAMP assay; 360,000 tested, 0.48% active; P32245; MC4R-expressing cells, MTII-stimulated cAMP, LANCE TR-FRET; inhibition, % at 6.5 µM; AID 540295;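 active = inhibition above its plate's cutoff, the mean of tested wells on that plate plus 3 SD, cut at about 29% in these data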;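 also: 0% = Melanotan II alone and 100% = Melanotan II plus saturating MCL0020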
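Material: U2OS-MC4R stable cell line | Reagent: Melanotan II challenge after compound preincubation | Doses: One concentration, 6.5 µM nominal | Incubation: 30-min compound preincubation, 1-h Melanotan II challenge, 1-h detection, room temperature | Signal: TR-FRET cAMP assay | Replicates: One well per compound, no replicates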
Myeloid diff MLP = myeloid differentiation induction. ER-HoxA9 myeloid progenitors, lysozyme-GFP differentiation, flow cytometry. calls only at 10 µM. AID 624256. 360,000 tested, 1% active;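 active = normalized GFP-positive differentiation at or above the plate's own cutoff, the solvent-only control mean plus 3 SD; inconclusive = no clear call, values can overlap the other calls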;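 also: cells exposed to compound for four days before flow analysis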
Granule exo inh = lytic granule exocytosis inhibition. 360,000 tested, 0.66% active. TALL-104 LAMP-1 surface exposure, flow cytometry; cells stimulated with thapsigargin and PMA. AID 651702. inhibition, % at 10 µM;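 active = inhibition above about 55%, limit read from the data; inconclusive = no clear call, values can overlap the other calls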
EBI2 conf = confirmation of human EBI2 receptor antagonists. shares compounds with EBI2 block. EBI2 beta-arrestin luminescence, 7a,25-OHC antagonism. inhibition, % at 5 µM. 2,400 tested, 29% active;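 active = inhibition of at least 50%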
EBI2 agonist = counter-screen for EBI2 antagonists: EBI2 agonist activity; AID 652000; EBI2-expressing cells, agonist mode, luminescence, 60 min; 0% vehicle, 100% 7α,25-dihydroxycholesterol control; shares compounds with EBI2 block; 2,400 tested, under 10 active; activation, % at 5 µM;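 active = activation of at least 50%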
bGal counter = inhibits E. coli beta-galactosidase, counter-screen for EBI2 antagonists. shares compounds with EBI2 block. purified beta-galactosidase, luminescent Galacton Star, 15 min. inhibition, % at 5 µM. 2,400 tested, 1% active. AID 652176;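 active = replicate-average signal at least 3 plate SD below neutral wells, shown as high inhibition, flagging enzyme-inhibiting false positives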;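 also: 0% = DMSO wells with enzyme and 100% = wells lacking enzyme; higher means stronger loss of beta-gal luminescence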
An asterisk follows results filed as active; i = inactive; u = inconclusive; x = no result shown. Compounds with a hit are over-represented: about 3.7% of the library has one in this group of screens.

SMILES | MC4R barr agon | EBI2 block | MC4R antagonist | Myeloid diff MLP | Granule exo inh | EBI2 conf | EBI2 agonist | bGal counter
O=C(/C=C/c1ccc(Br)cc1)c1ccc(NC(=O)c2ccco2)cc1 | 0.6 | 42.9* | 8.6 | i | -8.0 | 8.6 | -1.2 | -7.8
O=C(CSc1nnc(NC2CCCCC2)s1)N1CCOCC1 | -1.0 | -7.8 | 11.1 | i | -4.4 | x | x | x
Cc1c(C(=O)N2CCN(CCc3ccccn3)CC2)oc2ccc(F)cc12 | -2.3 | 15.4 | -1.6 | i | -6.7 | x | x | x
Cc1ccccc1Nc1c([N+](=O)[O-])ccc2c1=NC1(CCCCC1)N=2 | -2.0 | 56.1* | 5.6 | i | -4.6 | 15.1 | 1.2 | 0.8
COc1ccc(CN2C(=O)C(C)Nc3ncnc(N4CCOCC4)c32)cc1 (stereo not given) | -1.6 | -0.1 | -3.0 | i | 8.2 | x | x | x
CCOc1ccc(NC(=S)Nc2cccc3cnccc23)cc1 | -1.4 | 65.6* | 19.8 | i | -9.7 | 25.0 | 1.5 | 6.8
CC1CCN(C(=O)CCC(=O)Nc2ccc([N+](=O)[O-])cc2)CC1 | -0.4 | 3.8 | -7.5 | i | 3.0 | x | x | x
Cc1cc2nc(C(C)(C)C)c(Cc3cccc(F)c3)n2c(C)c1Br | x | -7.1 | x | i | -2.3 | x | x | x
OC(COc1ccc2cc(Br)ccc2c1)CN1CCN(c2ccccn2)CC1 (stereo not given) | 5.6 | 82.0* | 8.8 | i | 3.3 | 49.4 | 1.2 | -13.0
CC(=O)OCCN(Cc1ccccc1)Cc1ccc2c(c1)OCO2 | 6.2 | 4.7 | 3.6 | i | -0.3 | x | x | x
OC(COc1ccc(Br)cc1)CN1CCN(c2ccccc2)CC1 (stereo not given) | 6.0 | 48.4* | 2.4 | i | 12.2 | 23.0 | -0.1 | -12.4
COc1cc(C(=O)N2CCN(C(=O)c3cc(-c4ccc(Br)cc4)n[nH]3)CC2)cc(OC)c1OC | -2.0 | 52.0* | 15.3 | i | 0.7 | 9.8 | -0.5 | -13.3
O=C(/C=C/c1cccc(Br)c1)NCC1CCCCC1 | -2.2 | 42.5* | 2.4 | i | -2.1 | 34.6 | -0.8 | -18.0
COc1ccc(NC(=O)Cn2nnc(C(=O)NCc3cccs3)c2N)cc1OC | -0.3 | 0.3 | -3.1 | i | -3.2 | x | x | x
COc1ccc(CSC2=CS(=O)(=O)c3ccccc3N2)cc1 | -3.0 | 3.2 | -3.3 | i | -3.7 | x | x | x
COc1ccc(NS(=O)(=O)c2ccc(N3CCOCC3)c(NC(=O)C(C)C)c2)cc1 | -2.3 | 14.5 | 8.4 | i | -2.4 | x | x | x
CC1(C)C2CCC1(C)C(NC(=O)/C=C/c1ccccc1)C2 (stereo not given) | 3.4 | 46.3* | 2.0 | i | 2.0 | 43.3 | 0.1 | 1.6
COC(=O)CSC1=C(C#N)C(c2ccc(C(C)C)cc2)CC(=O)N1 (stereo not given) | -0.5 | 2.6 | 15.2 | i | -2.6 | x | x | x
Cc1ccccc1OCC(=O)NNC(=O)C1CCN(c2ncnc3sc(C)c(C)c23)CC1 | -3.3 | 49.9* | 3.4 | i | 10.4 | 19.8 | 0.8 | 5.5
O=C(COc1ccc(Br)cc1)N1CCc2ccccc2C1 | -0.1 | 58.3* | 22.8 | i | 21.3 | 73.4* | -0.9 | 7.3
CC(=O)c1ccc(N2CCN(C(=O)c3cc4c(C)nc5ccccc5c4o3)CC2)cc1 | -1.3 | -1.6 | 5.8 | i | -2.3 | x | x | x
CC(NC(=O)C(=O)NCCc1c[nH]c2ccccc12)c1ccccc1 (stereo not given) | -0.7 | 60.8* | 3.4 | i | -3.6 | 34.0 | 0.7 | 7.2
COc1ccc(OCC(=O)Nc2cccc(S(=O)(=O)N(C)c3ccccc3)c2)c([N+](=O)[O-])c1 | 0.1 | -17.5 | -0.1 | i | -0.1 | x | x | x
O=C(CCN1CCN(c2ccc(F)cc2)CC1)Nc1ccccc1F | 0.5 | 4.1 | 2.3 | i | -4.7 | x | x | x
CCCNC(=O)C1(C)CCN(C(=O)COCc2ccccc2)C1 (stereo not given) | -0.8 | -11.4 | -1.5 | i | 1.8 | x | x | x
SMILES | MC4R barr agon | EBI2 block | MC4R antagonist | Myeloid diff MLP | Granule exo inh | EBI2 conf | EBI2 agonist | bGal counter
COc1ccc(N2CCN(C(CNC(=O)C(=O)NCCc3c[nH]c4ccccc34)c3ccco3)CC2)cc1 (stereo not given) | 7.0 | 49.1* | 3.0 | i | 13.7 | 45.2 | -1.3 | -22.3
CC(=O)c1cccc(CN2CCCCC2C(=O)Nc2ccc(Oc3ccccc3)nc2)c1 (stereo not given) | 0.8 | 70.7* | 11.7 | i | -0.8 | 48.8 | 0.5 | 7.8
Cc1ccc(CNC(=O)C2CCN(S(=O)(=O)N3CCC4(CC3)OCCO4)CC2)cc1 | 1.6 | 45.2* | 7.8 | i | 1.8 | 14.9 | -0.4 | -8.7
Cc1ccccc1-c1nc2ccccc2c(=O)n1/N=C/c1ccc([N+](=O)[O-])cc1 | 2.2 | 0.8 | 2.6 | i | -2.5 | x | x | x
O=C(Nc1ccc2ccccc2n1)c1ccc(Cl)cc1 | 6.1 | 61.1* | 1.8 | i | 7.4 | 39.0 | -0.8 | 6.8
CCOc1ccc(NC(=S)Nc2ccccc2C2CC2)cc1 | -2.6 | 59.6* | 3.5 | i | -0.8 | 32.4 | 1.5 | 5.2
O=C(CS)Nc1ccc2ccccc2c1 | 2.0 | 39.6* | 20.4 | i | 66.7* | 26.1 | 0.2 | 2.6
O=C(COc1ccc2ccccc2c1)N1CCN(c2ccccc2O)CC1 | -0.5 | 71.3* | 0.4 | i | -1.2 | 61.6* | -0.4 | -8.1
Cc1ccc(-c2nc(CS(=O)CC(=O)NC3CCCC(C)C3C)c(C)o2)cc1 (stereo not given) | -1.2 | 12.4 | -1.4 | i | 29.0 | x | x | x
O=C(COc1ccc(F)cc1)N1CCC(Cc2ccccc2)CC1 | -2.3 | 74.5* | 3.3 | i | -1.4 | 50.3* | 0.9 | 9.6
C(=C\c1nccc2c1[nH]c1ccccc12)/c1ccccc1 | 4.2 | 55.0* | -0.9 | i | 43.2 | 34.8 | 2.4 | -1.6
COc1ccc(NC(=O)COC(=O)c2ccc(OC)c(S(=O)(=O)N3CCCC3)c2)cc1OC | -1.3 | 6.3 | 3.3 | i | 0.7 | x | x | x
CCC(C)[C@H](NC(=O)[C@@H]1Cc2c([nH]c3ccccc23)C2c3ccccc3C(=O)N21)C(=O)N1CCC[C@@H]1C(=O)O (stereo not given in full) | 0.6 | -7.5 | 9.8 | i | 2.3 | x | x | x
N#Cc1ccc(OCC(O)CN2CCN(c3ncc(C(F)(F)F)cc3Cl)CC2)cc1 (stereo not given) | 3.1 | 48.4* | 8.3 | i | 29.4 | 32.4 | -1.2 | -16.2
COC(=O)c1cc(=O)n(Cc2ccc3c(c2)OCO3)c(=Nc2ccc(F)cc2)s1 | -0.2 | 66.1* | 4.5 | i | 11.2 | 34.4 | 1.0 | 5.6
CCCCn1nc(C(=O)Oc2ccc3c(C)cc(=O)oc3c2)c2ccccc2c1=O | 0.4 | -5.3 | 2.9 | i | 0.2 | x | x | x
COc1ccc(-c2ccc(CN3C(C(C)C)C(=O)N(Cc4cn(CCC5OCCO5)nn4)CCS3(=O)=O)cc2)cc1 (stereo not given) | -0.4 | 6.2 | 6.6 | i | -3.1 | x | x | x
COc1cc(Cl)c(C)cc1NC(=O)COc1ccccc1[N+](=O)[O-] | 0.2 | -31.7 | -0.1 | i | 0.1 | x | x | x
